Paper PMC5110367 (Nature chemical biology, 2016)
Positions count from the first letter of the chain named.

Experiments:
PPARα LBD = molecular target: T1, PPARα LBD (Homo sapiens, UniProt Q07869); experiment: Lanthascreen TR-FRET PPAR-alpha coactivator assay; format: biochemical
T1 sequence (Q07869 239-466 limits assumed): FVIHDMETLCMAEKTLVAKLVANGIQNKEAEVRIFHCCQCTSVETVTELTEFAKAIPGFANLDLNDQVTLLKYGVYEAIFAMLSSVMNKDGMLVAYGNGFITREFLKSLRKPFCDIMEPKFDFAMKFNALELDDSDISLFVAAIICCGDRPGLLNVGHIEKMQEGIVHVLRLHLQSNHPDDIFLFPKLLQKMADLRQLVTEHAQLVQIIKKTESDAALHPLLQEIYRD

PPARα [1] = molecular target: T2, PPARα (Mus musculus, UniProt P23204); format: binding; conditions: lenti-FL-Ppara-transduced Ppara-null neurons; not with empty lenti-vector
T2 sequence (P23204 1-468): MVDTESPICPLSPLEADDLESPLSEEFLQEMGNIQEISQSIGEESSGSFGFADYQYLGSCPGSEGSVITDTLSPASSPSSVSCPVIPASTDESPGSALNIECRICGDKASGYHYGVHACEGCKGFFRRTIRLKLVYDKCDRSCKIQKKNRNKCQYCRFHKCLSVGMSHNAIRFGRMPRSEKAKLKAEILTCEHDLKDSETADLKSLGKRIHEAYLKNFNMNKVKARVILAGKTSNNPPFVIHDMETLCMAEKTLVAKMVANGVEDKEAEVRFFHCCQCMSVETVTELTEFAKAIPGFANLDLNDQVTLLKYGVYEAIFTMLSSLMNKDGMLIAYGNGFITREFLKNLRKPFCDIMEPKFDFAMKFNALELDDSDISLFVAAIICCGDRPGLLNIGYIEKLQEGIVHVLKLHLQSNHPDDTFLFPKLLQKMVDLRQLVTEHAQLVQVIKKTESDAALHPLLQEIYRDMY

PPARα [2] = molecular target: T3, PPARα (Mus musculus, UniProt P23204, Y314D); format: binding; conditions: lenti-GFP-Y314D-Ppara-transduced Ppara-null neurons
T3 sequence (P23204 1-468 Y314D): T2 sequence (P23204 1-468) with Y314D

PPARα [3] = molecular target: T2, PPARα; experiment: PPRE-driven luciferase assay in primary astrocytes; format: cell-based; conditions: cultured astrocytes, different concentrations, 4 h
primary mouse astrocytes = experiment: MTT cell viability of tk-PPREx3-Luc-transfected astrocytes; format: cell-based; conditions: higher concentrations, 4 h
[4] = test system: PPRE-driven luciferase activity; experiment: PPRE-luciferase assay in Ppara-null astrocytes transduced with empty vector; format: cell-based, mouse; conditions: 4 h
Summary of the method: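 Ppara-null astrocytes came from mixed glial cultures of 7-d-old pups. They were transduced 48 h with empty-vector lentivirions and transfected with tk-PPREx3-Luc reporter. After 24 h they were treated with different doses of test compound for 4 h, then luciferase activity was read. Values are mean ± SD of three independent experiments.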

Y464D-Ppara = molecular target: T4, Y464D-Ppara (Mus musculus, UniProt P23204, Y464D); format: cell-based; conditions: Ppara-null astrocytes transduced with lenti-Y464D-Ppara, 4 h
T4 sequence (P23204 1-468 Y464D): T2 sequence (P23204 1-468) with Y464D

Y314D/Y464D-Ppara = molecular target: T5, Y314D/Y464D-Ppara (Mus musculus, UniProt P23204, Y314D/Y464D); format: cell-based; conditions: Ppara-null astrocytes transduced with lenti-Y314D/Y464D-Ppara, 4 h
T5 sequence (P23204 1-468 Y314D/Y464D): T2 sequence (P23204 1-468) with Y314D, Y464D

CREB promoter = experiment: ChIP analyses of the CREB promoter; format: cell-based; conditions: ChIP followed by real-time PCR
[5] = test system: Ppara-null hippocampal neurons; experiment: AMPA-driven calcium influx in transduced Ppara-null hippocampal neurons; format: cell-based, mouse; conditions: 50 μM N20C present
Summary of the method: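 Primary hippocampal neurons came from pooled E18 Ppara-null fetal mice. Tissue was trypsinised 5 min at 37°C and plated on poly-D-lysine in neurobasal medium. AraC (10 μM) was added next day, and cells differentiated for 9–10 days. Neurons were lentivirally transduced with the indicated Ppara construct, then given the test compound. 50 μM N20C blocked NMDA-receptor calcium flow during AMPA stimulation. Mean of three independent experiments.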

[6] = lenti-Y314D/Y464D-Ppara-transduced

| EC50 (PPARα LBD) | ligand detected by GC-MS in nuclear extract (PPARα [2]) | SMILES | binding to de novo-synthesized PPARα (immunoprecipitation, GC-MS) (PPARα [1]) | PPRE-luciferase activity (PPARα [3]) | cytotoxicity (MTT) (primary mouse astrocytes) | PPRE-driven luciferase activity [4] | PPRE-luciferase activity (Y464D-Ppara) | PPRE-luciferase activity (Y314D/Y464D-Ppara) | recruitment of PPARα and PGC1α to the CREB promoter (CREB promoter) | AMPA-mediated calcium influx ([5]; lenti-FL-Ppara-transduced) | AMPA-mediated calcium influx ([5]; lenti-Y314D-Ppara-transduced) | AMPA-mediated calcium influx [5, 6] | AMPA-mediated calcium influx ([5]; lenti-Y464D-Ppara-transduced) |
| --- | --- | --- | --- | --- | --- | --- | --- | --- | --- | --- | --- | --- | --- |
| 5.26 µM | low amount | CCCCCCCCCCCCCCCC(N)=O [HEX, hexadecanamide] | found to be bound to de novo-synthesized PPARα | increased the PPRE-luciferase activity in a dose-dependent manner | significant level of cytotoxicity | remained unable to induce PPRE-driven luciferase activity | unable to stimulate PPRE-luciferase activity | unable to stimulate PPRE-luciferase activity | stimulated the recruitment of PPARα and its coactivator PGC1α to the CREB promoter | stimulated AMPA-mediated calcium influx | only able to partially restore | remained unable to increase AMPA mediated calcium influx | remained unable to increase AMPA mediated calcium influx |
| 4.84 µM | low amount | CCCCCCCCC=CCCCCCCCC(N)=O [OCT, 9-octadecenamide] | found to be bound to de novo-synthesized PPARα | increased the PPRE-luciferase activity in a dose-dependent manner | significant level of cytotoxicity | remained unable to induce PPRE-driven luciferase activity | unable to stimulate PPRE-luciferase activity | unable to stimulate PPRE-luciferase activity | stimulated the recruitment of PPARα and its coactivator PGC1α to the CREB promoter | stimulated AMPA-mediated calcium influx | only able to partially restore | remained unable to increase AMPA mediated calcium influx | remained unable to increase AMPA mediated calcium influx |
